Results collected from several papers.
Each line is one published result; the experiments were not run side by side.
Target: Misshapen-like kinase 1 (MINK1, Homo sapiens, UniProt Q8N4C8)

| SMILES | assay | conditions | measurement | result |
| --- | --- | --- | --- | --- |
| Cc1cnc(NC2CCOCC2)nc1-n1cnc(C(=O)NC(CN)c2cc(F)cc(Cl)c2)c1 (stereo not drawn) | enzyme activity, inhibitor, radiometric | 1 µM | remaining activity | 103% |
| COc1cc2ncnc(Nc3ccc(Oc4ccccc4)cc3C)c2cc1OC | enzyme activity, inhibitor | 1 µM | inhibition | 7% |
| Cc1sc(C(=O)NC2COC2)cc1-n1cc(NC(=O)Nc2c(F)cccc2Cl)cn1 | enzyme activity, inhibitor | 10 µM | remaining activity | 102% |
| O=C1Nc2ccc(Cl)cc2C1=Cc1cc(Cl)c(O)c(Cl)c1 | cell-free assay | 0.5 µM | remaining signal | 22.4% |
| CCCOc1ccc([C@@H]2[C@@H](C(=O)O)[C@H](c3ccc4c(c3)OCO4)CN2CC(=O)Nc2c(CC)cccc2CC)cc1 | cell-free assay, competition with immobilised ligand | 1 µM | remaining binding | 78% |
| COc1cc(Nc2cnc(C#N)c(O[C@H](C)CN(C)C)n2)ncc1-c1cnn(C)c1 | enzyme activity, inhibitor, radiometric | 1 µM | remaining activity | 90% |
| CC(C)(C)c1nc2c(s1)c1nc(N)ncc1c1ccc(NS(=O)(=O)c3c(F)cccc3F)c(F)c12 | enzyme activity, inhibitor, radiometric | 1 µM | remaining activity | 90% |
| Oc1cccc(-c2nc(N3CCOCC3)c3oc4ncccc4c3n2)c1 | enzyme activity, inhibitor | 10 µM | remaining activity | 116% |
| Cn1nc(C(=O)NCc2ccc(C(=O)O)cc2)cc1-c1ccc2[nH]ccc2c1 | cell-free assay, competition with immobilised ligand | 0.1 µM | remaining binding | 95% |
| CS(=O)(=O)CCNCc1ccc(-c2ccc3ncnc(Nc4ccc(OCc5cccc(F)c5)c(Cl)c4)c3c2)o1 | cell-free assay | 0.5 µM | remaining signal | 111% |
| O=C(NCc1ncc(C(F)(F)F)cc1Cl)c1ccc2c(c1)C1(CCS(=O)(=O)CC1)[C@@H](C1CC1)N2S(=O)(=O)c1ccc(F)cc1 | cell-free assay, competition with immobilised ligand | 1 µM | remaining binding | 85% |
| CCN(CC)CCNC(=O)c1c(C)[nH]c(/C=C2\C(=O)Nc3ccc(F)cc32)c1C | enzyme activity, inhibitor | 0.3 µM | inhibition | 48% |
| O=C1NC(=O)c2cc(Nc3ccc(F)cc3)c(Nc3ccc(F)cc3)cc21 | cell-free assay | 0.5 µM | remaining signal | 99% |
| CNC(=O)c1cc(Oc2ccc(NC(=O)Nc3ccc(Cl)c(C(F)(F)F)c3)cc2)ccn1 | enzyme activity, inhibitor | 10 µM | inhibition | 75% |
| FC(F)(F)Oc1cccc(-c2cnc3ccc(-c4ccncc4)nn23)c1 | enzyme activity, inhibitor, radiometric | 5 µM | activity vs control | 63% |
| CCCS(=O)(=O)Nc1ccc(F)c(C(=O)c2c[nH]c3ncc(-c4ccc(Cl)cc4)cc23)c1F | enzyme activity, inhibitor | 1 µM | inhibition | < 20% |
| CCCOc1ccc(OC)c(F)c1C(=O)c1ccc(C(=O)N[C@@H]2CNC[C@H]2NC(=O)c2ccc3[nH]ncc3c2)cc1 | enzyme activity, inhibitor | 10 µM | remaining activity | 96% |
| Cc1ccc(Nc2nccc(N(C)c3ccc4c(C)n(C)nc4c3)n2)cc1S(N)(=O)=O | enzyme activity, inhibitor | 10 µM | inhibition | 80% |
| CN(C)C1CCN(CC#Cc2nn(C3CCCC3)c3nc(NCc4ccccc4)ncc23)C1 (stereo not drawn) | enzyme activity, inhibitor, FRET | 0.1 µM | inhibition | 11% |
| C[C@H](c1ccnc(Nc2nc3ccc(-c4cc(N(C)C)ncn4)cc3[nH]2)c1)N1CCN(C(=O)CC(F)(F)F)CC1 | cell-free assay, competition with immobilised ligand | 0.1 µM | remaining binding | 94% |
| Cn1c(=O)n(-c2ccc(C(C)(C)C#N)cc2)c2c3cc(-c4cnc5ccccc5c4)ccc3ncc21 | enzyme activity, inhibitor | 10 µM | remaining activity | 75% |
| COc1cc(-c2cc(-c3ccc(N4CCNCC4)cc3)cnc2N)cc(OC)c1OC | enzyme activity, inhibitor | 0.1 µM | inhibition | 74% |
| CO[C@@H](C)c1c(Nc2ccc([C@H](N(C)C(=O)C3CCS(=O)(=O)CC3)C(F)(F)F)cc2)cnc2cc(Cl)nn12 | cell-free assay, competition with immobilised ligand | 1 µM | remaining binding | 100% |
| CCN(CC)c1ccc(C2=NNC(=O)CC2C)cc1[N+](=O)[O-] (stereo not drawn) | enzyme activity, inhibitor | 10 µM | remaining activity | 102% |
| CCS(=O)(=O)c1cc2cc(C[C@@](O)(CC(C)(C)c3ccc(F)cc3C(N)=O)C(F)(F)F)[nH]c2cn1 | cell-free assay, competition with immobilised ligand | 1 µM | remaining binding | 79% |
| O=C(Nc1cnn(-c2csc(C(=O)NC3COC3)c2)c1)Nc1ccccc1Cl | enzyme activity, inhibitor | 5 µM | remaining activity | 79.4% |
| Cc1nc(C2CCN(C(=O)c3ccc(OC(F)(F)F)cc3N)CC2)c2ncc(N3CCN(C)CC3)cc2n1 | cell-free assay, competition with immobilised ligand | 1 µM | remaining binding | 93% |
| Cc1ccc(C(=O)NCc2ccsc2)cc1C#Cc1cn(C(C)C)c2ncnc(N)c12 | enzyme activity, inhibitor | 1 µM | activity vs control | 84% |
| N#CC1(c2ccccn2)CCN(Cc2cc(C(=O)N3CCCC3)c(=O)n3ccccc23)CC1 | cell-free assay, competition with immobilised ligand | 1 µM | remaining binding | 89% |
| COc1cc(/C=C/C(=O)CC(=O)/C=C/c2ccc(O)c(OC)c2)ccc1O | enzyme activity, inhibitor | 1 µM | activity vs control | 78% |
